Laboratory results as given in ChEMBL document CHEMBL4689842, “EUbOPEN Chemogenomics Library wave 1” (2021).
Several values for one entry are separate records, joined by “and”; a condition that tells them apart may be missing. Identical values can stand only once.

Assays:
[1] = system: HEK-293T; assay: Multiplex assay against HEK293T; assay type: toxicity, cell-based; conditions: human, 10 µM, compound concentration 10 uM;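 as to Population Tubulin-Different-Phenotype (%): share of the cells with healthy nuclei that show this phenotype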
In short: (§1)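 Four dyes were applied at seeding to live cells: Hoechst33342, BioTracker Green Microtubule Cytoskeleton Dye, MitoTracker Red and Annexin V Alexa Fluor 680. Imaging after compound addition used a CQ1 microscope at 37°C and 5% CO2. CellPathfinder machine-learning gating then sorted cells into Hoechst high-intensity objects or normal cells, normal cells into healthy, pyknosed or fragmented nuclei, and pyknosed cells into mitotic or apoptotic, with tubulin, mitochondrial-mass and membrane-permeability phenotypes given as per cents of healthy-nucleus cells.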

[2] = system: Fibroblast; assay: Multiplex assay against human fibroblast; assay type: toxicity, cell-based; conditions: 10 µM, compound concentration 10 uM; in short: as §1

COc1ccccc1-c1cc(Nc2cccc(CS(N)(=O)=O)c2)ncn1
Population Apoptotic (%) ([1]; 12 h, replicate 1): 31% and 19%
Population Fragmented Nuclei (%) ([1]; 12 h, replicate 1): 21% and 13%
Population Healthy Nuclei (%) ([1]; 12 h, replicate 1): 58% and 71%
Population Hoechst High Intensity Objects (%) ([1]; 12 h, replicate 1): 17% and 8%
Population Membrane Permeable-Phenotype (%) ([1]; 12 h, replicate 1): 3%
Population Mitochondria Different-Phenotype (%) ([1]; 12 h, replicate 1): 6% and 5%
Population Mitotic Cells (%) ([1]; 12 h, replicate 1): 68% and 80%
Population Normal (%) ([1]; 12 h, replicate 1): 82% and 91%
Population Pyknosed Nuclei (%) ([1]; 12 h, replicate 1): 20% and 15%
Population Tubulin-Different-Phenotype (%) ([1]; 12 h, replicate 1): 5% and 3%
Total Cell Count ([1]; 12 h, replicate 1): 577 and 663
Population Apoptotic (%) ([1]; 12 h, replicate 2): 8% and 20%
Population Fragmented Nuclei (%) ([1]; 12 h, replicate 2): 11% and 9%
Population Healthy Nuclei (%) ([1]; 12 h, replicate 2): 84% and 85%
Population Hoechst High Intensity Objects (%) ([1]; 12 h, replicate 2): 1% and 3%
Population Membrane Permeable-Phenotype (%) ([1]; 12 h, replicate 2): 2% and 0%
Population Mitochondria Different-Phenotype (%) ([1]; 12 h, replicate 2): 7% and 12%
Population Mitotic Cells (%) ([1]; 12 h, replicate 2): 91%
Population Normal (%) ([1]; 12 h, replicate 2): 98% and 96%
Population Pyknosed Nuclei (%) ([1]; 12 h, replicate 2): 4% and 5%
Population Tubulin-Different-Phenotype (%) ([1]; 12 h, replicate 2): 6% and 7%
Total Cell Count ([1]; 12 h, replicate 2): 2027 and 1134
Population Apoptotic (%) ([1]; 24 h, replicate 1): 24% and 33%
Population Fragmented Nuclei (%) ([1]; 24 h, replicate 1): 14% and 19%
Population Healthy Nuclei (%) ([1]; 24 h, replicate 1): 76% and 63%
Population Hoechst High Intensity Objects (%) ([1]; 24 h, replicate 1): 4% and 13%
Population Membrane Permeable-Phenotype (%) ([1]; 24 h, replicate 1): 8%
Population Mitochondria Different-Phenotype (%) ([1]; 24 h, replicate 1): 3% and 5%
Population Mitotic Cells (%) ([1]; 24 h, replicate 1): 75% and 66%
Population Normal (%) ([1]; 24 h, replicate 1): 95% and 86%
Population Pyknosed Nuclei (%) ([1]; 24 h, replicate 1): 8% and 17%
Population Tubulin-Different-Phenotype (%) ([1]; 24 h, replicate 1): 6%
Total Cell Count ([1]; 24 h, replicate 1): 801 and 590
Population Apoptotic (%) ([1]; 24 h, replicate 2): 11% and 13%
Population Healthy Nuclei (%) ([1]; 24 h, replicate 2): 66% and 86%
Population Hoechst High Intensity Objects (%) ([1]; 24 h, replicate 2): 3%
Population Membrane Permeable-Phenotype (%) ([1]; 24 h, replicate 2): 6% and 3%
Population Mitotic Cells (%) ([1]; 24 h, replicate 2): 88% and 86%
Population Normal (%) ([1]; 24 h, replicate 2): 96%
Population Pyknosed Nuclei (%) ([1]; 24 h, replicate 2): 2% and 4%
Population Tubulin-Different-Phenotype (%) ([1]; 24 h, replicate 2): 9% and 23%
Total Cell Count ([1]; 24 h, replicate 2): 3407 and 1342
Population Apoptotic (%) ([2]; 12 h, replicate 1): 70% and 60%
Population Fragmented Nuclei (%) ([2]; 12 h, replicate 1): 24% and 28%
Population Healthy Nuclei (%) ([2]; 12 h, replicate 1): 62% and 53%
Population Hoechst High Intensity Objects (%) ([2]; 12 h, replicate 1): 11% and 10%
Population Membrane Permeable-Phenotype (%) ([2]; 12 h, replicate 1): 9%
Population Mitochondria Different-Phenotype (%) ([2]; 12 h, replicate 1): 4%
Population Mitotic Cells (%) ([2]; 12 h, replicate 1): 29% and 39%
Population Normal (%) ([2]; 12 h, replicate 1): 88% and 89%
Population Pyknosed Nuclei (%) ([2]; 12 h, replicate 1): 13% and 17%
Total Cell Count ([2]; 12 h, replicate 1): 208 and 254
Population Apoptotic (%) ([2]; 12 h, replicate 2): 50% and 75%
Population Fragmented Nuclei (%) ([2]; 12 h, replicate 2): 63% and 72%
Population Healthy Nuclei (%) ([2]; 12 h, replicate 2): 31% and 20%
Population Hoechst High Intensity Objects (%) ([2]; 12 h, replicate 2): 34% and 40%
Population Membrane Permeable-Phenotype (%) ([2]; 12 h, replicate 2): 16% and 10%
Population Mitochondria Different-Phenotype (%) ([2]; 12 h, replicate 2): 8% and 20%
Population Mitotic Cells (%) ([2]; 12 h, replicate 2): 50% and 25%
Population Normal (%) ([2]; 12 h, replicate 2): 65% and 59%
Population Pyknosed Nuclei (%) ([2]; 12 h, replicate 2): 5% and 8%
Population Tubulin-Different-Phenotype (%) ([2]; 12 h, replicate 2): 25% and 30%
Total Cell Count ([2]; 12 h, replicate 2): 58 and 84
Population Apoptotic (%) ([2]; 24 h, replicate 1): 75% and 66%
Population Fragmented Nuclei (%) ([2]; 24 h, replicate 1): 25% and 23%
Population Healthy Nuclei (%) ([2]; 24 h, replicate 1): 60% and 57%
Population Hoechst High Intensity Objects (%) ([2]; 24 h, replicate 1): 14% and 10%
Population Membrane Permeable-Phenotype (%) ([2]; 24 h, replicate 1): 7%
